Experimental findings from ChEMBL document CHEMBL3525985, “Regiospecificity and stereospecificity of human UDP-glucuronosyltransferases in the glucuronidation of estriol, 16-epiestriol, 17-epiestriol, and 13-epiestradiol” (Drug Metab Dispos, 2013) are described below.

Holding throughout (format): ADME
A short description of series [1]: Drug metabolism in human intestine microsomes assessed as estriol-16-glucuronide formation after 15 to 60 mins by Michaelis-Menten equation analysis in presence of UDPGA. Summed up: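 Pooled human intestine microsomes (6 donors), 0.5 or 10 µg, with alamethicin at 5% of total protein. Incubated with 50 mM phosphate pH 7.4, 10 mM MgCl₂, 5 mM UDPGA and 10% DMSO for 15–60 min at 37°C. Each glucuronide regioisomer quantified by HPLC, in triplicate, with substrate consumption at or below 10%.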

Series [2] addresses T1, UDP-glucuronosyltransferase 1A8 (Homo sapiens, UniProt Q9HAW9).
T1 sequence (Q9HAW9 whole entry): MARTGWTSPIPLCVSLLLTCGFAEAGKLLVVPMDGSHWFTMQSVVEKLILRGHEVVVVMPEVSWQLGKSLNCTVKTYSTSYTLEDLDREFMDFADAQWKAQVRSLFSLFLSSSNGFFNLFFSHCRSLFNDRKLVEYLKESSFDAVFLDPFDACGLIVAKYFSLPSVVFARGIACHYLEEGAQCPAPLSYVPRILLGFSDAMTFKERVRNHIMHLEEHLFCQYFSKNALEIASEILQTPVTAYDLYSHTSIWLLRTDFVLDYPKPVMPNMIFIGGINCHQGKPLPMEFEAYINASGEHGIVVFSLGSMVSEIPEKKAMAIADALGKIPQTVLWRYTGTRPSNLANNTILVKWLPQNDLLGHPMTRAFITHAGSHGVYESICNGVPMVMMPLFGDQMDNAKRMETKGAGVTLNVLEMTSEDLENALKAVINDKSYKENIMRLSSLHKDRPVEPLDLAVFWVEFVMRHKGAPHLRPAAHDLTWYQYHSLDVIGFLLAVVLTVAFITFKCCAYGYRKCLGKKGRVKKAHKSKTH
The series can be described thus: Drug metabolism assessed as recombinant human C-terminal His-tagged UGT1A8-mediated estriol-3-glucuronide formation at 200 uM after 15 to 60 mins by HPLC analysis in presence of UDPGA. The following applies: recombinant enzyme. The procedure, abridged: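 Screen at 200 µM substrate (DMSO, 10% final) with 5 or 50 µg UGT-enriched insect-cell membranes in 50 mM phosphate pH 7.4, 10 mM MgCl2, 5 mM UDPGA; 37°C, 15–60 min. Stopped with perchloric acid, then iced and centrifuged; glucuronides resolved by HPLC. Triplicates with no-UDPGA controls; ≤10% substrate consumed; rates normalized to relative UGT expression (UGT1A7 15.5, UGT1A8 1.4; UGT1A3 = 1.0).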

Series [3] has as its target T2, UDP-glucuronosyltransferase 1A10 (Homo sapiens, UniProt Q9HAW8).
T2 sequence (Q9HAW8 whole entry): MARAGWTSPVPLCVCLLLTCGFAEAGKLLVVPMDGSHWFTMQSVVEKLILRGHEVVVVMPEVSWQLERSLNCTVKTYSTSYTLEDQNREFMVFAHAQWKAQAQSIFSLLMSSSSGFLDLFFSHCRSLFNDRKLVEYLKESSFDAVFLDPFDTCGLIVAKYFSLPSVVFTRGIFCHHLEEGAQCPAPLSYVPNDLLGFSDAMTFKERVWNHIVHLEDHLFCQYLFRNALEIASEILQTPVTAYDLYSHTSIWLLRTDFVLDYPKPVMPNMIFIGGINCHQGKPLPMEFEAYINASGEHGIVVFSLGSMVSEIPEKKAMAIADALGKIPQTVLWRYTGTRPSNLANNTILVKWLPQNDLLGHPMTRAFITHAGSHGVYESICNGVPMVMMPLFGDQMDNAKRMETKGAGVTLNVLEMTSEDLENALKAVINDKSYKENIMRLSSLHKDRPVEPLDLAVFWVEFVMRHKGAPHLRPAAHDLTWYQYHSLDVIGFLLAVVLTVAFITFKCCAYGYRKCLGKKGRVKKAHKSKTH
Briefly: Inhibition of recombinant human C-terminal His-tagged UGT1A10 after 15 to 60 mins by Michaelis-Menten equation analysis in presence of UDPGA. The procedure, abridged:
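Kinetics with His-tagged UGT-enriched insect-cell membranes (5 or 50 µg): aglycone 0.2–300 µM in 10% DMSO, 5 mM UDPGA, 10 mM MgCl₂, 50 mM phosphate pH 7.4, 15–60 min at 37°C. Substrate consumption kept at or below 10%. Glucuronides quantified by HPLC in triplicate, rates normalized to expression, and data fitted to Michaelis-Menten.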

Series [4] addresses T2, UDP-glucuronosyltransferase 1A10. Briefly: Drug metabolism assessed as recombinant human C-terminal His-tagged UGT1A10-mediated 16-epiestriol-3-glucuronide formation after 15 to 60 mins by Michaelis-Menten equation analysis in presence of UDPGA. The following applies: recombinant enzyme. Summed up:
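For kinetics, the aglycone ranged from 0.2 to 300 μM in DMSO (10% final) with 5 mM UDPGA, 10 mM MgCl₂ and 50 mM phosphate pH 7.4. Enzyme was UGT-enriched insect cell membranes. Incubation was 15–60 min at 37°C, in triplicate, keeping substrate consumption ≤10%. Products were measured by HPLC and fitted to Michaelis-Menten. Rates were normalized to expression level.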

Series [5] has as its target T3, UDP-glucuronosyltransferase 2B17 (Homo sapiens, UniProt O75795).
T3 sequence (O75795 whole entry): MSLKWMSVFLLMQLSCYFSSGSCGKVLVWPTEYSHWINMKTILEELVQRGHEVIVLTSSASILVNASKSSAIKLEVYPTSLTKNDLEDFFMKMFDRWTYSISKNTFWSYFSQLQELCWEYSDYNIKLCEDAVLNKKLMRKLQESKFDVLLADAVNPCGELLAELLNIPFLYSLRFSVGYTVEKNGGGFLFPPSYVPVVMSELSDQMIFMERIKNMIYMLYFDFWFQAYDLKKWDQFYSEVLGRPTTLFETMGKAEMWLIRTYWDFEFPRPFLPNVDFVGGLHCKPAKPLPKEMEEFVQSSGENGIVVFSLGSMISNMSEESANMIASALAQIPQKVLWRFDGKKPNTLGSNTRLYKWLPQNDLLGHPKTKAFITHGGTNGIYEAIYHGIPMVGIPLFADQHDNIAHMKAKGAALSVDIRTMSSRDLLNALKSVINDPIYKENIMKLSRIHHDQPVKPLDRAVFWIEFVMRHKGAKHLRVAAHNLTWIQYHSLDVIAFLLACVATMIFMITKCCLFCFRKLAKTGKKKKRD
Briefly: Drug metabolism assessed as recombinant human C-terminal His-tagged UGT2B17-mediated 16-epiestriol-17-glucuronide formation at 5 mg after 5 hrs by NMR spectroscopic analysis in presence of UDPGA.

Turning to `C[C@]12CC[C@@H]3c4ccc(O)cc4CC[C@H]3[C@@H]1C[C@@H](O)[C@@H]2O` [ESTRIOL], in series [1], the Michaelis constant (Km) turned out to be 5.1 µM and the Vmax is 953 pmol/min/mg. Moreover, in series [2], the Drug metabolism entry was “metabolite_detected”.

Consider `C[C@]12CC[C@@H]3c4ccc(O)cc4CC[C@H]3[C@@H]1C[C@H](O)[C@@H]2O` [EPIESTRIOL], for which the Ki in series [3] amounted to 98.1 µM. Also, the Drug metabolism in series [4] is on record as 3500 pmol/min/mg; in series [5] it was “metabolite_detected”.
